Activity calls are given as the source filed them. No cut-off for these calls is given here.
Columns and labels:
[1] = Cytotoxicity against human RPMI8226 after 48 hrs by MTT assay; type: functional; settings: RPMI-8226, 48 h
[2] = species on record: Homo sapiens; experiment: Selectivity index, ratio of IC50 for FDPS (unknown origin) to IC50 for GGDPS (unknown origin)
[3] = molecular target: T1, Farnesyl pyrophosphate synthase (Homo sapiens, UniProt P14324); experiment: Inhibition of recombinant FDPS (unknown origin) assessed as radiolabeled FPP formation preincubated for 10 mins followed by addition of 10 uM GPP substrate and [14C]IPP for 30 mins by liquid scintillation counter analysis
T1 sequence (P14324 whole entry): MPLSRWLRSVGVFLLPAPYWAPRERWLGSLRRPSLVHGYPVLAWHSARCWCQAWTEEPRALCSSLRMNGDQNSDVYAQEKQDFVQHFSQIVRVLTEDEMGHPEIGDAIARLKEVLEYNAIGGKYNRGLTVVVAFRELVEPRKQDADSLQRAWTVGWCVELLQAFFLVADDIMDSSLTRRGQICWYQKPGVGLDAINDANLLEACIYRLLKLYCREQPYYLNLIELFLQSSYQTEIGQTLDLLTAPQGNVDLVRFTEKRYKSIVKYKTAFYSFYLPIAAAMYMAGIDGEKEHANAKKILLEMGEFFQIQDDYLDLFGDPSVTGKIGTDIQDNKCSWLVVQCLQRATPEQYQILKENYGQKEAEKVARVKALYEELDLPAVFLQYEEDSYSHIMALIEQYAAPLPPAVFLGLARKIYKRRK

[4] = molecular target: T2, Geranylgeranyl pyrophosphate synthase (Homo sapiens, UniProt O95749); experiment: Inhibition of recombinant GGDPS (unknown origin) assessed as radiolabeled GGPP formation preincubated for 10 mins followed by addition of 10 uM FPP substrate and [14C]IPP for 30 mins by liquid scintillation counter analysis
T2 sequence (O95749 whole entry): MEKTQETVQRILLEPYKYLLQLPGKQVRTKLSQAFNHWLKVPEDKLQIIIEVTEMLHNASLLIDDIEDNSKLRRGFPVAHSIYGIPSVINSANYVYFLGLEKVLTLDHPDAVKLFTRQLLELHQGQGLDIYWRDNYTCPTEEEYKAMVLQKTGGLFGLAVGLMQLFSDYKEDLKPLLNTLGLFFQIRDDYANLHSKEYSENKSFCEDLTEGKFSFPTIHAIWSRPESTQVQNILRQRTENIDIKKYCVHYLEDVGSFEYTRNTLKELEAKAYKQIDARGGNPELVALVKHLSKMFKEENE

[5] = molecular target: T3, Geranylgeranyl pyrophosphate synthase (Homo sapiens) (UniProt O95749); experiment: Inhibition of GGDPS in human RPMI8226 cells assessed as disruption of Rap1a geranylation after 48 hrs by immunoblot analysis; type: cell-based; settings: RPMI-8226
T3 sequence (whole entry): T2 sequence (O95749 whole entry)
Summary of the method: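 RPMI-8226 human myeloma cells incubated 48 h with or without compound, with lovastatin (10 μM) as positive control. Cells were lysed in RIPA buffer and immunoblotted with an antibody that detects only unmodified Rap1a, with β-tubulin as loading control. The value is the lowest concentration at which disruption was seen; blots are representative of two independent studies.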

[6] = molecular target: T3, Geranylgeranyl pyrophosphate synthase (Homo sapiens); experiment: Inhibition of GGDPS in human RPMI8226 cells assessed as disruption of Rap1a geranylation at 50 nM after 48 hrs by immunoblot analysis; settings: RPMI-8226

| Ratio IC50 [2] | IC50 [3] [nM] | IC50 [4] [nM] | Activity [5] [µM] | Compound | EC50 [1] [nM] | inhibition [6] |
| --- | --- | --- | --- | --- | --- | --- |
| 15 | 6600 | 430 | 5 | CC(C)=CCCn1cc(CC(P(=O)(O)O)P(=O)(O)O)nn1 | 15000 | – |
| 34 | 13000 | 380 | 0.5 | CC(C)=CCC/C(C)=C/CC(Cc1cn(CCC=C(C)C)nn1)(P(=O)(O)O)P(=O)(O)O | 1000 | – |

| Compound | Ratio IC50 [2] | IC50 [3] [nM] | IC50 [4] [nM] | Activity [5] [µM] | EC50 [1] [nM] | inhibition [6] |
| --- | --- | --- | --- | --- | --- | --- |
| CC(C)=CCC/C(C)=C/CCn1cc(CC(P(=O)(O)O)P(=O)(O)O)nn1 | 620 | 28000 | 45 | 0.05 | 190 | Active |

— ChEMBL document CHEMBL3774363, “Potent Triazole Bisphosphonate Inhibitor of Geranylgeranyl Diphosphate Synthase” (ACS Med Chem Lett, 2015)
